Active and inactive are the calls of the source. The rule behind the calls is not given here.
Legend:
Quadruplex DNA [1] = assay: Binding affinity to human c-Kit2 G-quadruplex DNA assessed as stabilization of parallel stranded topology after 5 mins in presence of KCl by CD spectroscopic method; format: nucleic-acid assay
In short: (§1)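 CD spectra of 5 µM G4 DNA in 10 mM Tris-HCl pH 7.4, 100 mM KCl, 0.1 mM EDTA, with or without ligand. Mixtures were heated 95 °C for 5 min and slowly cooled to room temperature. Recorded 200–400 nm at 25 °C, 100 nm/min, 2 s response, 1 cm cell; average of three scans.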

Quadruplex DNA [2] = assay: Binding affinity to human VEGF G-quadruplex DNA assessed as change in melting temperature in presence of KCl by CD spectroscopic method; format: nucleic-acid assay
In short: (§2)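 CD melting of 5 µM G4 DNA in 10 mM Tris-HCl pH 7.4, 25 mM KCl, 0.1 mM EDTA. Ligand was present during folding (heating, slow cooling). Spectra 200–400 nm over 20–96 °C in 2 °C steps, buffer blank subtracted. Tm was taken from normalized ellipticity at the positive maximum (262 nm for promoter G4s). ΔTm = ligand-bound minus DNA alone; average of two independent experiments.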

Quadruplex DNA [3] = assay: Stabilization of VEGF G-quadruplex DNA in human HeLa cells assessed as decrease in VEGF mRNA level at 5 uM after 24 hrs by RT-PCR method relative to control; format: cell-based; parameters: scale not given: the % may be the effect or the level left
In short: (§3)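 HeLa cells exposed to increasing ligand concentrations (5 and 10 µM named) for 24 h, with DMSO-treated cells as control. Total RNA was extracted with TRI reagent and DNase I-treated. c-MYC and VEGF transcripts were quantified by qRT-PCR, normalized to GAPDH, and expressed as relative fold change.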

Quadruplex DNA [4] = assay: Displacement of thiazole orange from human VEGF G-quadruplex DNA after 5 mins in presence of KCl by fluorescence assay; format: nucleic-acid assay
In short: (§4)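 Thiazole orange displacement from a G4 DNA–TO complex (1 µM TO + 0.5 µM G4 DNA) in 10 mM Tris-HCl pH 7.4, 100 mM KCl, 0.1 mM EDTA. Ligand was added in increasing steps, with 5 min incubation each. Fluorescence read at ex 501/em 531 nm; % displacement = 100 − (Ft/F0 × 100). DC50 is the ligand concentration giving 50% displacement, read from plots; average of two independent experiments.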

Quadruplex DNA [5] = assay: Binding affinity to human c-Kit1 G-quadruplex DNA at 0.6 uM after 5 mins in presence of KCl by fluorescence spectroscopic method; format: nucleic-acid assay
In short: (§5)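 Fluorescence titration at 25 °C with 0.6 µM ligand in 10 mM Tris-HCl pH 7.4, 100 mM KCl, 0.1 mM EDTA. Preformed G4 DNA was added stepwise, with 5 min incubation before each spectrum. Excitation 330 nm; emission 350–550 nm, slit 5 nm.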

Quadruplex DNA [6] = assay: Displacement of thiazole orange from human c-Kit2 G-quadruplex DNA after 5 mins in presence of KCl by fluorescence assay; format: nucleic-acid assay; in short: as §4
Quadruplex DNA [7] = assay: Binding affinity to human Bcl2 G-quadruplex DNA assessed as change in melting temperature in presence of KCl by CD spectroscopic method; format: nucleic-acid assay; in short: as §2
Calf thymus DNA = assay: Displacement of thiazole orange from calf thymus duplex DNA after 5 mins in presence of KCl by fluorescence assay; format: nucleic-acid assay, Bos taurus
Quadruplex DNA [8] = assay: Binding affinity to human telomeric G-quadruplex DNA at 0.6 uM after 5 mins in presence of KCl by fluorescence spectroscopic method; format: nucleic-acid assay; in short: as §5
Quadruplex DNA [9] = assay: Binding affinity to human 77-mer c-Myc G-quadruplex DNA assessed as inhibition of Taq DNA polymerase-mediated DNA synthesis by measuring generation of premature chain termination products using 32P-labeled primer after 30 mins by polymerase stop assay; format: nucleic-acid assay
In short: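 Template of 10 nM single-stranded 77-mer c-MYC with the G-quadruplex-forming sequence, annealed to 32P-labeled plus cold primer (15 nM) in Tris-HCl pH 7.4 with 5 mM KCl. Annealing was 95 °C for 5 min then slow cooling, with ligand added before annealing. Extension with Taq polymerase (5 mM MgCl2, 0.5 mM DTT, 0.2 mM dNTPs) ran 30 min at 48 or 40 °C. Products were resolved on 15% urea denaturing PAGE and read by phosphorimaging.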

Quadruplex DNA [10] = assay: Binding affinity to human c-Kit2 G-quadruplex DNA at 0.6 uM after 5 mins in presence of KCl by fluorescence spectroscopic method; format: nucleic-acid assay; in short: as §5
Quadruplex DNA [11] = assay: Binding affinity to human telomeric G-quadruplex DNA assessed as change in melting temperature in presence of KCl by CD spectroscopic method; format: nucleic-acid assay; in short: as §2
Quadruplex DNA [12] = assay: Binding affinity to human c-Myc G-quadruplex DNA assessed as stabilization of parallel stranded topology after 5 mins in presence of KCl by CD spectroscopic method; format: nucleic-acid assay; in short: as §1
Quadruplex DNA [13] = assay: Stabilization of VEGF G-quadruplex DNA in human HeLa cells assessed as decrease in VEGF mRNA level at 10 uM after 24 hrs by RT-PCR method relative to control; format: cell-based; parameters: scale not given: the % may be the effect or the level left; in short: as §3
Quadruplex DNA [14] = assay: Displacement of thiazole orange from human telomeric G-quadruplex DNA after 5 mins in presence of KCl by fluorescence assay; format: nucleic-acid assay; in short: as §4
Quadruplex DNA [15] = assay: Stabilization of c-Myc G-quadruplex DNA in human HeLa cells assessed as decrease in c-Myc mRNA level at 5 uM after 24 hrs by RT-PCR method relative to control; format: cell-based; parameters: scale not given: the % may be the effect or the level left; in short: as §3
HeLa [16] = assay: Cytotoxicity against human HeLa cells assessed as reduction in cell viability after 72 hrs by MTT assay; format: functional, cell-based
In short: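 HeLa and MCF7 cells in log phase were seeded for 24 h, then exposed to a range of ligand concentrations for 72 h. MTT (5 mg/ml stock) was added for 4 h, formazan dissolved in DMSO, and absorbance read at 570 nm. Three independent experiments in triplicate, mean ± SD.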

Quadruplex DNA [17] = assay: Stabilization of c-Myc G-quadruplex DNA in human HeLa cells assessed as decrease in c-Myc mRNA level at 10 uM after 24 hrs by RT-PCR method relative to control; format: cell-based; parameters: scale not given: the % may be the effect or the level left; in short: as §3
HeLa [18] = assay: Effect on GADPH mRNA level in human HeLa cells assessed as decrease in VEGF mRNA level at 2.5 to 10 uM after 24 hrs by RT-PCR method; format: cell-based
Quadruplex DNA [19] = assay: Binding affinity to human c-Kit1 G-quadruplex DNA assessed as stabilization of parallel stranded topology after 5 mins in presence of KCl by CD spectroscopic method; format: nucleic-acid assay; in short: as §1
Quadruplex DNA [20] = assay: Induction of conformational changes in human telomeric G-quadruplex DNA assessed as inversion from potassium ion stabilized hybrid type mixed parallel/antiparallel G-quadruplex to stable telomere parallel-stranded G-quadruplex after 5 mins in presence of KCl by CD spectroscopic method; format: nucleic-acid assay; in short: as §1
Quadruplex DNA [21] = assay: Binding affinity to human c-Kit1 G-quadruplex DNA assessed as change in melting temperature in presence of KCl by CD spectroscopic method; format: nucleic-acid assay; in short: as §2
Quadruplex DNA [22] = assay: Binding affinity to human c-Myc G-quadruplex DNA at 0.6 uM after 5 mins in presence of KCl by fluorescence spectroscopic method; format: nucleic-acid assay; in short: as §5
Quadruplex DNA [23] = assay: Binding affinity to human c-Kit2 G-quadruplex DNA assessed as change in melting temperature in presence of KCl by CD spectroscopic method; format: nucleic-acid assay; in short: as §2
Quadruplex DNA [24] = assay: Binding affinity to human Bcl2 G-quadruplex DNA at 0.6 uM after 5 mins in presence of KCl by fluorescence spectroscopic method; format: nucleic-acid assay; in short: as §5

**Q.** Which Activity (Quadruplex DNA [1]) does the source give for CN(C)CCCCn1c2ccc(-c3nc4ccc(N5CCN(CCO)CC5)cc4[nH]3)cc2c2cc(-c3nc4ccc(N5CCN(CCO)CC5)cc4[nH]3)ccc21 here?
**A.** Its Activity is “Active”.

**Q.** And the ΔTm (Quadruplex DNA [2])?
**A.** Its ΔTm is 11.3 °C.

**Q.** What about the Activity (Quadruplex DNA [3]) of the same compound?
**A.** Its Activity is 44%.

**Q.** What about the DC50 (Quadruplex DNA [4]) of the same compound?
**A.** The DC50 was 0.78 µM.

**Q.** What about the Activity (Quadruplex DNA [5]) of the same compound?
**A.** The Activity was “Active”.

**Q.** What about the DC50 (Quadruplex DNA [6]) of the same compound?
**A.** Its DC50 is 0.65 µM.

**Q.** And the ΔTm (Quadruplex DNA [7])?
**A.** The ΔTm was 9.54 °C.

**Q.** And the DC50 (Calf thymus DNA)?
**A.** Its DC50 is 6.94 µM.

**Q.** What about the Activity (Quadruplex DNA [8]) of the same compound?
**A.** Its Activity is “Active”.

**Q.** What about the Activity (Quadruplex DNA [9]) of the same compound?
**A.** The Activity was “Dose-dependent effect”.

**Q.** And the Activity (Quadruplex DNA [10])?
**A.** Its Activity is “Active”.

**Q.** What about the ΔTm (Quadruplex DNA [11]) of the same compound?
**A.** Its ΔTm is 21.3 °C.

**Q.** What about the Activity (Quadruplex DNA [12]) of the same compound?
**A.** The Activity was “Active”.

**Q.** And the Activity (Quadruplex DNA [13])?
**A.** The Activity was 68%.

**Q.** What about the DC50 (Quadruplex DNA [14]) of the same compound?
**A.** Its DC50 is 1.13 µM.

**Q.** What about the Activity (Quadruplex DNA [15]) of the same compound?
**A.** Its Activity is 49%.

**Q.** And the Activity (HeLa [16])?
**A.** The Activity was “Dose-dependent effect”.

**Q.** What about the IC50 (HeLa [16]) of the same compound?
**A.** The IC50 was 8.29 µM.

**Q.** What about the Activity (Quadruplex DNA [17]) of the same compound?
**A.** The Activity was 71%.

**Q.** What about the Activity (HeLa [18]) of the same compound?
**A.** The Activity was “Non-Toxic”.

**Q.** What about the Activity (Quadruplex DNA [19]) of the same compound?
**A.** Its Activity is “Active”.

**Q.** And the Activity (Quadruplex DNA [20])?
**A.** Its Activity is “Active”.

**Q.** What about the ΔTm (Quadruplex DNA [21]) of the same compound?
**A.** The ΔTm was 24.7 °C.

**Q.** And the Activity (Quadruplex DNA [22])?
**A.** The Activity was “Active”.

**Q.** What about the ΔTm (Quadruplex DNA [23]) of the same compound?
**A.** Its ΔTm is 23.3 °C.

**Q.** And the Activity (Quadruplex DNA [24])?
**A.** Its Activity is “Active”.
